Experiments:
[1] = substrate: CC(C)(C)OC(=O)NCC[C@H](NC(=O)[C@H](CC1CCCCC1)NC(=O)N1CCOCC1)C(=O)NCCNC(=O)OCC1c2ccccc2-c2ccccc21; test: Activity at recombinant cathepsin K
How it was run: (§1)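 Active-site-titrated (E-64) recombinant human cathepsins B, L, S and in-house cathepsin K, 10 nM final in pH 6.5 acetate/HEPES buffer with 300 mM NaCl, 0.001% Pluronic and L-cysteine; DMSO-dissolved Cy7/BHQ-3 quenched substrate 0.8–40 µM final (DMSO ≤1%); fluorescence read at 25 °C (λex 710, λem 767 nm); steady-state data fitted by non-linear least squares to Michaelis–Menten with substrate inhibition.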

[2] = substrate: CC(C)(C)OC(=O)NCC[C@H](NC(=O)[C@H](CC1CCCCC1)NC(=O)N1CCOCC1)C(=O)NCCNC(=O)OCC1c2ccccc2-c2ccccc21; test: Ratio of Kcat/Km for recombinant cathepsin K; how it was run: as §1
[3] = substrate: CC(C)(C)OC(=O)NCC[C@H](NC(=O)[C@H](CC1CCCCC1)NC(=O)N1CCOCC1)C(=O)NCCNC(=O)OCC1c2ccccc2-c2ccccc21; test: (§2) Activity at recombinant cathepsin L; how it was run: as §1
[4] = substrate: CCN(CC)c1ccc2nc3ccc(/N=N/c4ccc(N(C)CCCC(=O)NCCNC(=O)[C@H](CCNC(=O)CCCCCN5/C(=C\C=C\C=C\C=C\C6N(CC)c7ccc(S(=O)(=O)O)cc7C6(C)C)C(C)(C)c6cc(S(=O)(=O)[O-])ccc65)NC(=O)[C@H](CC5CCCCC5)NC(=O)N5CCOCC5)cc4)cc3[n+](-c3ccccc3)c2c1; test: as §2; how it was run: as §1
[5] = substrate: CC(C)(C)OC(=O)NCC[C@H](NC(=O)[C@H](CC1CCCCC1)NC(=O)N1CCOCC1)C(=O)NCCNC(=O)OCC1c2ccccc2-c2ccccc21; test: (§3) Ratio of Kcat/Km for recombinant cathepsin L; how it was run: as §1
[6] = substrate: CCN(CC)c1ccc2nc3ccc(/N=N/c4ccc(N(C)CCCC(=O)NCCNC(=O)[C@H](CCNC(=O)CCCCCN5/C(=C\C=C\C=C\C=C\C6N(CC)c7ccc(S(=O)(=O)O)cc7C6(C)C)C(C)(C)c6cc(S(=O)(=O)[O-])ccc65)NC(=O)[C@H](CC5CCCCC5)NC(=O)N5CCOCC5)cc4)cc3[n+](-c3ccccc3)c2c1; test: as §3; how it was run: as §1
[7] = substrate: CC(C)(C)OC(=O)NCC[C@H](NC(=O)[C@H](CC1CCCCC1)NC(=O)N1CCOCC1)C(=O)NCCNC(=O)OCC1c2ccccc2-c2ccccc21; test: (§4) Activity at recombinant cathepsin S; how it was run: as §1
[8] = substrate: CCN(CC)c1ccc2nc3ccc(/N=N/c4ccc(N(C)CCCC(=O)NCCNC(=O)[C@H](CCNC(=O)CCCCCN5/C(=C\C=C\C=C\C=C\C6N(CC)c7ccc(S(=O)(=O)O)cc7C6(C)C)C(C)(C)c6cc(S(=O)(=O)[O-])ccc65)NC(=O)[C@H](CC5CCCCC5)NC(=O)N5CCOCC5)cc4)cc3[n+](-c3ccccc3)c2c1; test: as §4; how it was run: as §1
[9] = substrate: CC(C)(C)OC(=O)NCC[C@H](NC(=O)[C@H](CC1CCCCC1)NC(=O)N1CCOCC1)C(=O)NCCNC(=O)OCC1c2ccccc2-c2ccccc21; test: (§5) Ratio of Kcat/Km for recombinant cathepsin S; how it was run: as §1
[10] = substrate: CCN(CC)c1ccc2nc3ccc(/N=N/c4ccc(N(C)CCCC(=O)NCCNC(=O)[C@H](CCNC(=O)CCCCCN5/C(=C\C=C\C=C\C=C\C6N(CC)c7ccc(S(=O)(=O)O)cc7C6(C)C)C(C)(C)c6cc(S(=O)(=O)[O-])ccc65)NC(=O)[C@H](CC5CCCCC5)NC(=O)N5CCOCC5)cc4)cc3[n+](-c3ccccc3)c2c1; test: as §5; how it was run: as §1

B1: Cathepsin K (Homo sapiens), P43235 (protein)
chain: MWGLKVLLLPVVSFALYPEEILDTHWELWKKTHRKQYNNKVDEISRRLIWEKNLKYISIHNLEASLGVHTYELAMNHLGDMTSEEVVQKMTGLKVPLSHSRSNDTLYIPEWEGRAPDSVDYRKKGYVTPVKNQGQCGSCWAFSSVGALEGQLKKKTGKLLNLSPQNLVDCVSENDGCGGGYMTNAFQYVQKNRGIDSEDAYPYVGQEESCMYNPTGKAAKCRGYREIPEGNEKALKRAVARVGPVSVAIDASLTSFQFYSKGVYYDESCNSDNLNHAVLAVGYGIQKGNKHWIIKNSWGENWGNKGYILMARNKNNACGIANLASFPKM
Question: For B1, which Km [1] is on record?
Answer: Its Km is 89 µM.

Question: What about the kcat/Km [2] of the same protein?
Answer: Its kcat/Km is 187 M⁻¹ s⁻¹.

B2: Procathepsin L (Homo sapiens), P07711 (protein)
chain: MNPTLILAAFCLGIASATLTFDHSLEAQWTKWKAMHNRLYGMNEEGWRRAVWEKNMKMIELHNQEYREGKHSFTMAMNAFGDMTSEEFRQVMNGFQNRKPRKGKVFQEPLFYEAPRSVDWREKGYVTPVKNQGQCGSCWAFSATGALEGQMFRKTGRLISLSEQNLVDCSGPQGNEGCNGGLMDYAFQYVQDNGGLDSEESYPYEATEESCKYNPKYSVANDTGFVDIPKQEKALMKAVATVGPISVAIDAGHESFLFYKEGIYFEPDCSSEDMDHGVLVVGYGFESTESDNNKYWLVKNSWGEEWGMGGYVKMAKDRRNHCGIASAASYPTV
Question: What does the source list for B2?
Answer: Km [3]: 840 µM; Km [4]: 280 µM; kcat/Km [5]: 7070 M⁻¹ s⁻¹; kcat/Km [6]: 187 M⁻¹ s⁻¹

B3: Cathepsin S (Homo sapiens), P25774 (protein)
chain: MKRLVCVLLVCSSAVAQLHKDPTLDHHWHLWKKTYGKQYKEKNEEAVRRLIWEKNLKFVMLHNLEHSMGMHSYDLGMNHLGDMTSEEVMSLMSSLRVPSQWQRNITYKSNPNRILPDSVDWREKGCVTEVKYQGSCGACWAFSAVGALEAQLKLKTGKLVSLSAQNLVDCSTEKYGNKGCNGGFMTTAFQYIIDNKGIDSDASYPYKAMDQKCQYDSKYRAATCSKYTELPYGREDVLKEAVANKGPVSVGVDARHPSFFLYRSGVYYEPSCTQNVNHGVLVVGYGDLNGKEYWLVKNSWGHNFGEEGYIRMARNKGNHCGIASFPSYPEI
Question: For B3, which Km [7] is on record?
Answer: Its Km is 1.3 µM.

Question: And the Km [8]?
Answer: The Km was 25 µM.

Question: And the kcat/Km [9]?
Answer: The kcat/Km was 15100 M⁻¹ s⁻¹.

Question: And the kcat/Km [10]?
Answer: Its kcat/Km is 14200 M⁻¹ s⁻¹.
